Reference: ChEMBL document CHEMBL1157565, “Discovery of 1-[3-(4-bromo-2-methyl-2h-pyrazol-3-yl)-4-methoxyphenyl]-3-(2,4-difluorophenyl)urea (nelotanserin) and related 5-hydroxytryptamine2A inverse agonists for the treatment of insomnia” (J Med Chem, 2010)
pIC50, pKi: −log10 of the molar value. Activity calls are given as the source filed them. No cut-off for these calls is given here.

How the values were obtained:
[1] = target: T1, 5-hydroxytryptamine receptor 2C (Homo sapiens, UniProt P28335); assay: Displacement of [125I]DOI from human recombinant 5HT2C receptor expressed in HEK293 cells by scintillation counting
T1 sequence (P28335 whole entry): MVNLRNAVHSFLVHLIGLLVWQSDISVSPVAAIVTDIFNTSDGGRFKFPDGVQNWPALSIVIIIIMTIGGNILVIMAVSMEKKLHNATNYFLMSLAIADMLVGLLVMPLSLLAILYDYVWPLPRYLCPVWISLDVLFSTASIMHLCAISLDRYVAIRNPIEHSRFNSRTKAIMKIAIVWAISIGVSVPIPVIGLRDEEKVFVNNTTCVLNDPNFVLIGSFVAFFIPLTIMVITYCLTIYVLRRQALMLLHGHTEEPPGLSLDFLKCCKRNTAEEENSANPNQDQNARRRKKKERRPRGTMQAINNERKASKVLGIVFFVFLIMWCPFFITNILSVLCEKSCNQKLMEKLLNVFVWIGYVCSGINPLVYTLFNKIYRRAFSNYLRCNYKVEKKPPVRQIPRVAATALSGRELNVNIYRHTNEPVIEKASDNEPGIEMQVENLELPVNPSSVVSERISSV

[2] = target: T2, 5-hydroxytryptamine receptor 2A (Homo sapiens, UniProt P28223); assay: Activity at human 5HT2A receptor expressed in HEK293 cells assessed as [3H]inositol phosphate production by scintillation counting; type: functional, cell-based; details: for IC50: read-out: pIC50 (converted)
T2 sequence (P28223 whole entry): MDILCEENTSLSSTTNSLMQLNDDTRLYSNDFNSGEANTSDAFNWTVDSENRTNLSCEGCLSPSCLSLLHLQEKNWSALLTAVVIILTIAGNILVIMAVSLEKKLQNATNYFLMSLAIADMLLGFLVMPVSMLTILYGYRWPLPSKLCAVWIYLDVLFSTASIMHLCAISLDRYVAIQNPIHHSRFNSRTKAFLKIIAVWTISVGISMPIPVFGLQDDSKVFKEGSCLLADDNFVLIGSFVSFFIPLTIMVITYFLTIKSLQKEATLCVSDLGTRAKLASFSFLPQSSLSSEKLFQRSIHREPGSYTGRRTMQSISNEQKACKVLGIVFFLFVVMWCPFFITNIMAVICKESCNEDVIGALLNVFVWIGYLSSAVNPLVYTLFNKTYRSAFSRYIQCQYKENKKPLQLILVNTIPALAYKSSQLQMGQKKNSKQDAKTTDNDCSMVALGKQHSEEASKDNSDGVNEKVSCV
In short: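 HEK-293 cells transiently transfected with a mutated, constitutively active h5-HT2A receptor, labeled 18 h with […] [3H]myoinositol in serum- and myoinositol-free DMEM. Then 3 h at 37 °C in HBSS with LiCl (10 mM final), pargyline and compound. Lysis with ice-cold 0.1 M formic acid; total [3H]IP separated on AG1-X8 resin and counted by scintillation. Inverse-agonist pIC50.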

[3] = target: T2, 5-hydroxytryptamine receptor 2A; assay: Displacement of [3H]DOI from human recombinant 5HT2A receptor expressed in HEK293 cells by scintillation counting; type: cell-based; details: in the assay text read “[125I]DOI” for “[3H]DOI”
In short: (§1)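 Crude membranes (5-25 μg protein) from HEK293 cells stably expressing human 5-HT2A or 5-HT2C. Radioligand [125I]DOI at 0.5 nM final; 10 μM cold DOI defines nonspecific binding. Buffer 20 mM HEPES pH 7.4, 10 mM MgCl2; 1 h at room temperature. Eight concentrations (1 pM–10 μM), each in triplicate. Vacuum filtration on GF/C, Tris wash, scintillation counting; pKi.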

[4] = target: T1, 5-hydroxytryptamine receptor 2C; assay: Displacement of [3H]DOI from human recombinant 5HT2C receptor expressed in HEK293 cells by scintillation counting; type: cell-based; details: in the assay text read “[125I]DOI” for “[3H]DOI”
In short: as §1

[5] = target: T2, 5-hydroxytryptamine receptor 2A; assay: Displacement of [125I]DOI from human recombinant 5HT2A receptor expressed in HEK293 cells by scintillation counting
[6] = Cmax in Wistar rat at 1.5 mg/kg, po; type: ADME, organism-based; parameters: dose 1.5 mg/kg, route oral; details: in vivo
In short: (§2)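 Male Wistar rats, fasted overnight, single oral dose in 80% Tween-80/20% water. Jugular vein blood sampled serially over 24 h ([…]); sodium-heparin plasma stored at -70 °C, quantified by HPLC/MS/MS (LLOQ 1 ng/mL, ULOQ 2000 ng/mL). n = 2-3 animals; noncompartmental analysis; values as mean ± SD.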

[7] = test system: Rattus norvegicus; assay: Effect on behavioral activity in po dosed Sprague-Dawley rat assessed as reversal of DOI-induced inhibition of rearing behavior; type: functional
In short: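 Adult male Sprague-Dawley rats dosed orally with compound 45 min before DOI (0.3 mg/kg), which lowers rearing. Fifteen minutes later, rearing recorded in photocell-monitored locomotor activity cages. A dose-response curve for reversal of DOI-induced rearing decrease yields an ED50.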

[8] = test system: Rattus norvegicus; assay: Effect on behavioral activity in Wistar rat assessed as increase in non-rapid eye movement delta power at 1.4 mg/kg, po after 2 hrs; type: functional, organism-based; parameters: dose 1.4 mg/kg
In short: (§3)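 Male Wistar rats (300 ± 25 g) implanted for continuous EEG/EMG recording, 1 week recovery. Repeated-measures design: each rat received each treatment, including 80% Tween-80 vehicle, in random order by oral gavage. Non-REM sleep parameters scored hourly after dosing; at least five rats per compound.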

[9] = Tmax in Wistar rat at 1.5 mg/kg, po; type: ADME, organism-based; parameters: dose 1.5 mg/kg, route oral; details: in vivo
In short: as §2

[10] = Half life in Wistar rat at 1.5 mg/kg, po; type: ADME, organism-based; parameters: dose 1.5 mg/kg, route oral; details: in vivo
In short: as §2

[11] = target: 5-hydroxytryptamine receptor 2A (Rattus norvegicus, UniProt P14842); assay: Displacement of [125I]DOI from rat recombinant 5HT2A receptor by scintillation counting
Sequence of 5-hydroxytryptamine receptor 2A (Rattus norvegicus, UniProt P14842) (P14842 whole entry): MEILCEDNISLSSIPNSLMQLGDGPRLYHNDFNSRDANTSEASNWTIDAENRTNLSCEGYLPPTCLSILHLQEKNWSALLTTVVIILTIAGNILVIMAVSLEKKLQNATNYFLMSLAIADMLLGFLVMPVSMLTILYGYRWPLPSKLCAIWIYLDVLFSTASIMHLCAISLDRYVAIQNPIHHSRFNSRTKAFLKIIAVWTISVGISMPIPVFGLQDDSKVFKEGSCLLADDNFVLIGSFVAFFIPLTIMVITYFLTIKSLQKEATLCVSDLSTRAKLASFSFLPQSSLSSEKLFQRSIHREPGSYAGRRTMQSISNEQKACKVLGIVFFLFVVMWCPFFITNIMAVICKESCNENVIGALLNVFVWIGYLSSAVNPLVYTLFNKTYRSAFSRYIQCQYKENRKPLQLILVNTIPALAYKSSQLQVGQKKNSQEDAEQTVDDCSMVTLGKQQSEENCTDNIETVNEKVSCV

[12] = AUC (0 to infinity) in Wistar rat at 1.5 mg/kg, po; type: ADME, organism-based; parameters: time infinity, dose 1.5 mg/kg, route oral; details: plasma
In short: as §2

[13] = Tmax in Wistar rat at 1.0 mg/kg, po; type: ADME, organism-based; parameters: dose 1 mg/kg, route oral; details: in vivo
In short: as §2

[14] = AUC (0 to infinity) in Wistar rat at 1.0 mg/kg, po; type: ADME, organism-based; parameters: time infinity, dose 1 mg/kg, route oral; details: plasma
In short: as §2

[15] = Cmax in Wistar rat at 1.0 mg/kg, po; type: ADME, organism-based; parameters: dose 1 mg/kg, route oral; details: in vivo
In short: as §2

[16] = test system: Rattus norvegicus; assay: Effect on behavioral activity in Wistar rat assessed as increase in non-rapid eye movement bout length at 1 mg/kg, po after 2 hrs; type: functional, organism-based; parameters: dose 1 mg/kg
In short: as §3

[17] = test system: Rattus norvegicus; assay: Effect on behavioral activity in Wistar rat assessed as increase in non-rapid eye movement delta power at 1 mg/kg, po after 2 hrs; type: functional, organism-based; parameters: dose 1 mg/kg
In short: as §3

[18] = Half life in Wistar rat at 1.0 mg/kg, po; type: ADME, organism-based; parameters: dose 1 mg/kg, route oral; details: in vivo
In short: as §2

Compound	pKi [1]	IC50 [2] [nM]	pKi [3]	pKi [4]	pKi [5]	further results
COc1ccc(NC(=O)Nc2ccc(N(C)C)cc2)cc1-c1c(Br)cnn1C	6.40	50.1	8.80			
COc1ccc(NC(=O)Nc2ccc(Cl)cc2)cc1-c1ccnn1C		1		6.80		
Cn1ncc(Br)c1-c1cccc(NC(=O)Nc2ccc(Cl)cc2)c1						pIC50 [2]: 7.72
COc1ccc(NC(=O)Nc2ccc(OC)c(-c3c(Br)cnn3C)c2)cc1		0.398	9.30	6.90		
Cn1ncc(Br)c1-c1cc(NC(=O)Nc2ccc(Cl)cc2)ccc1OCc1ccccc1		7.94	8.30	6.80		
Cn1ncc(Br)c1-c1cc(NC(=O)Nc2ccc(Cl)cc2)ccc1OCc1ccc(Cl)cc1		12.6	7.70	6.60		
Cn1ncc(Br)c1-c1cccc(NC(=O)Nc2ccc(OC(F)(F)F)cc2)c1						pIC50 [2]: 6.92
CC(C)Oc1ccc(NC(=O)Nc2ccc(Cl)cc2)cc1-c1c(Br)cnn1C		1.58		8.00	9.50	

Second part, led by results:

pKi [1]	IC50 [2] [nM]	pKi [3]	pKi [4]	pKi [5]	Compound	further results
8.40	0.501	9.60			COc1ccc(NC(=O)Nc2ccc(Br)cc2)cc1-c1c(Br)cnn1C	
8.40	1.58			9.50	COc1ccc(NC(=O)Nc2ccc(C(F)(F)F)cc2)cc1-c1c(Br)cnn1C	
	0.501	9.80	8.00		COc1ccc(NC(=O)Nc2ccc(Cl)cc2)cc1-c1c(Cl)cnn1C	Cmax [6]: 41 ng/mL; ED50 [7]: 0.7 mg/kg; Activity [8]: Active; Tmax [9]: 6 h; half-life [10]: 5 h; pKi [11]: 8.70; AUC(0-inf) [12]: 478 ng·h/mL
7.40	0.794			9.50	COc1ccc(NC(=O)Nc2cccc(F)c2)cc1-c1c(Br)cnn1C	
6.50	1			9.20	COc1ccc(NC(=O)Nc2ccc(F)cc2F)cc1-c1c(Cl)cnn1C	
	1.26	9.70	7.60		COc1ccc(NC(=O)Nc2ccc(Cl)cc2Cl)cc1-c1c(Br)cnn1C	
	0.398		7.80	9.40	COc1ccc(NC(=O)Nc2cccc(C(F)(F)F)c2)cc1-c1c(Br)cnn1C	
	0.398	9.60	7.80		COc1ccc(NC(=O)Nc2cccc(Cl)c2)cc1-c1c(Br)cnn1C	
8.50	0.794			9.50	COc1ccc(NC(=O)Nc2ccc(Cl)c(C(F)(F)F)c2)cc1-c1c(Br)cnn1C	
	0.794	9.30	8.00		COc1ccc(NC(=O)Nc2ccc(Cl)cc2)cc1-c1c(Br)cnn1C	Tmax [13]: 3 h; AUC(0-inf) [14]: 281 ng·h/mL; Cmax [15]: 45 ng/mL; pIC50 [2]: 9.15; Activity [16]: Active; ED50 [7]: 0.5 mg/kg; Activity [17]: Active; half-life [18]: 3 h
